Measurements taken from article PMC4136688 (Journal of Medicinal Chemistry, 2014).

Legend:
Human glioma T98G cells [1] = assay: Dark cytotoxicity; format: cell-based; settings: read-out: dark toxicity IC50, CellTiter Blue assay, concentrations up to 400 μM, overnight
Human glioma T98G cells [2] = assay: Time-dependent cellular uptake; format: cell-based; settings: 10 μM, over 24 h
Outline: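 T98G glioma cells (EMEM, 10% FBS) seeded 10 000/well, grown 36 h, then exposed to 10 μM test compound for 0, 1, 2, 4, 8, 24 h. After PBS wash, cells lysed in 0.25% Triton X-100/PBS; porphyrin fluorescence read at 415/650 nm. Cell number by CyQuant; uptake expressed as nM compound per cell.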

hCMEC/D3 cells = assay: In vitro BBB model permeability; format: in vitro ADME, human; settings: hCMEC/D3 monolayer, 1 mg/mL in HBSS, up to 60 min
Outline: (§1)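 hCMEC/D3 brain endothelial cells grown 48 h on 0.4 μm PET transwell inserts in EBM-2 with 5% FBS, hydrocortisone, ascorbic acid, lipid concentrate, HEPES, bFGF. Test compound or lucifer yellow reference (1 mg/mL in HBSS, pH 6.7–7.8) added apically; basolateral HBSS. 37 °C, 5% CO2; lower chamber sampled at 0, 30, 60 min (five replicates). Fluorescence 415/650 nm (LY 420/540); P by clearance principle.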

[3] = In vitro BBB model permeability; format: in vitro ADME, human
Outline: as §1

Molecule | IC50 (Human glioma T98G cells [1]) [µM] | time-dependent uptake (in words) (Human glioma T98G cells [2]) | Permeability coefficient P × 10^–6 (hCMEC/D3 cells) | Papp A→B [3] [nm/s]
5,10,15,20-Tetra(p-carboranylmethylthiotetrafluorophenyl)porphyrin [Compound 1] | > 400 | accumulated the fastest | 1.36 ± 0.04 × 10^–6 cm/s | –
N=C(N)NCCC[C@@H](NC(=O)[C@H](Cc1ccc(O)cc1)NC(=O)CCOCCOCCOCCNc1c(F)c(F)c(-c2c3nc(c(-c4c(F)c(F)c(SCC56BBBBC(BBB5)BBB6)c(F)c4F)c4ccc([nH]4)c(-c4c(F)c(F)c(SCC56BBBBC(BBB5)BBB6)c(F)c4F)c4nc(c(-c5c(F)c(F)c(SCC67BBBBC(BBB6)BBB7)c(F)c5F)c5ccc2[nH]5)C=C4)C=C3)c(F)c1F)C(=O)N[C@@H](Cc1ccccc1)C(=O)NCCC(N)=O [Compound 8] | – | had the least | – | 17.1 ± 0.6
lucifer yellow [LY, reference compound] | – | – | 21.7 ± 0.30 × 10^–6 cm/s | –
